“Also recorded” adds a separate entry of the source. Values belong to the compound of their own block, whether it stands above or below them.
Legend:
MCF-10A cells = test: CyQuant cell viability assay, MCF-10A; assay type: cell-based; details: Homo sapiens, 72 h, read-out: Cell viability EC50 MCF-10A
Method in brief: (§1)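 Cells in 96-well plates were treated with test compound over a range of concentrations for 72 h, then assayed with CyQuant. Viability was normalised to control as % and plotted against concentration to derive EC50. Media: MCF-10A in DMEM/F12 with 5% horse serum, EGF, insulin and hydrocortisone; other lines in DMEM with 10% heat-inactivated FBS.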

[1] = system: MDA-MB-231 or MDA-MB-468 cells; test: Cell viability/growth of breast cancer cells harboring active STAT3; assay type: cell-based, human; details: for viability, anchorage-dependent and independent growth, and colony formation: at 1 μM or less
MDA-MB-231 cells [2] = test: Clonogenic; assay type: cell-based, human; details: treated once
Method in brief: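 Cells were seeded as single-cell cultures at 250 cells per well. They were treated once the next day with test compound at 0–1 μM and cultured until large colonies were visible. Colonies were stained with crystal violet for 4 h and photographed. Data came from three independent determinations.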

STAT1:STAT1 homodimers = molecular target: T1, STAT1:STAT1 homodimers (Mus musculus, UniProt P42225); assay type: biochemical; details: 10 µM, MGFe probe (Fig. S6)
T1 sequence (P42225 2-749 limits assumed): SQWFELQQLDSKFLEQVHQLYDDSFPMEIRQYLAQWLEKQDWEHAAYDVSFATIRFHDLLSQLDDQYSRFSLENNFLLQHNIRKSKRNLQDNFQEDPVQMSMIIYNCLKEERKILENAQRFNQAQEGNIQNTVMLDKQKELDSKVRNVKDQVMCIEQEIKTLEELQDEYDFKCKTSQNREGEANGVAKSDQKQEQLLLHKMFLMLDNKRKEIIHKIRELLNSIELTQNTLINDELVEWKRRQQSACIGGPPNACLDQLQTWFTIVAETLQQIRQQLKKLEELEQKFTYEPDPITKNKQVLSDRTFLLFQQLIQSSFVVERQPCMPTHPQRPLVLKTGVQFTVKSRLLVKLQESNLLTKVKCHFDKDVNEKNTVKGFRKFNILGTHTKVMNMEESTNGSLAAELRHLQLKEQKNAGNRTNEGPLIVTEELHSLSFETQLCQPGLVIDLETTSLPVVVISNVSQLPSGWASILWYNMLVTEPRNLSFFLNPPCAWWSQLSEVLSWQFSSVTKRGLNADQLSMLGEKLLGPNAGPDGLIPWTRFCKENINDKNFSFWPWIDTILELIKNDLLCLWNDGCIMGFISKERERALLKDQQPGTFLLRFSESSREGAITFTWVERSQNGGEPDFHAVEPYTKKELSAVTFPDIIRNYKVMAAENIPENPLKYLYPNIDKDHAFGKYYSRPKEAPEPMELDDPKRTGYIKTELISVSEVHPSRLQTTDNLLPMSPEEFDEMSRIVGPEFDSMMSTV

STAT5:STAT5 homodimers = assay type: biochemical; details: 10 µM, MGFe probe (Fig. S6)
MDA-MB-231 cells [3] = test: Cell growth by trypan blue exclusion/phase-contrast microscopy, MDA-MB-231; assay type: cell-based, human; details: 2 μM
[4] = system: STAT3 DNA-binding activity in MDA-MB-468 cells; test: Constitutive STAT3 DNA-binding activity in treated breast cancer cells; assay type: cell-based, human; details: for earliest time of inhibition of STAT3 DNA-binding activity in cells: MDA-MB-468; for constitutive STAT3 DNA-binding activity in cells: cells treated with 1–5 μM (BBI-608 0.5–5 μM, 2–3 h)
Method in brief: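 MDA-MB-468 cells were treated with 5 μM test compound for 1–3 h; controls received 0.05% DMSO. Nuclear extracts of equal total protein were incubated with 33P-labelled hSIE probe (c-fos m67 variant) for 30 min at 30 °C. STAT3:DNA complexes were then resolved by EMSA. Results came from two to three independent determinations.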

pY705STAT3 = test: Immunoblotting for pY705STAT3 in treated breast cancer cells; assay type: cell-based, human; details: 1–5 μM, 0–24 h (BBI-608 0.5–5 μM, 2–3 h)
Method in brief: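 Controls received 0.05% DMSO. Equal-protein RIPA whole-cell lysates were immunoblotted for pY705STAT3, STAT3 and tubulin. Results came from two to three independent determinations.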

MCF-7 cells [5] = test: Cell growth by trypan blue exclusion/phase-contrast microscopy, MCF-7; assay type: cell-based, human; details: 2 μM
Method in brief: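 Cells cultured in 6-well plates and treated once with 2 μM test compound. Every 24 h (up to 96 h), cells were harvested and viable cells counted by trypan blue exclusion under phase-contrast microscopy. Counts were plotted against treatment duration. Cells were grown in DMEM with 10% heat-inactivated FBS.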

STAT3 = STAT3 (Mus musculus, UniProt P42227); assay type: biochemical; details: up to 10 μM
STAT3, sequence (P42227 2-770 limits assumed): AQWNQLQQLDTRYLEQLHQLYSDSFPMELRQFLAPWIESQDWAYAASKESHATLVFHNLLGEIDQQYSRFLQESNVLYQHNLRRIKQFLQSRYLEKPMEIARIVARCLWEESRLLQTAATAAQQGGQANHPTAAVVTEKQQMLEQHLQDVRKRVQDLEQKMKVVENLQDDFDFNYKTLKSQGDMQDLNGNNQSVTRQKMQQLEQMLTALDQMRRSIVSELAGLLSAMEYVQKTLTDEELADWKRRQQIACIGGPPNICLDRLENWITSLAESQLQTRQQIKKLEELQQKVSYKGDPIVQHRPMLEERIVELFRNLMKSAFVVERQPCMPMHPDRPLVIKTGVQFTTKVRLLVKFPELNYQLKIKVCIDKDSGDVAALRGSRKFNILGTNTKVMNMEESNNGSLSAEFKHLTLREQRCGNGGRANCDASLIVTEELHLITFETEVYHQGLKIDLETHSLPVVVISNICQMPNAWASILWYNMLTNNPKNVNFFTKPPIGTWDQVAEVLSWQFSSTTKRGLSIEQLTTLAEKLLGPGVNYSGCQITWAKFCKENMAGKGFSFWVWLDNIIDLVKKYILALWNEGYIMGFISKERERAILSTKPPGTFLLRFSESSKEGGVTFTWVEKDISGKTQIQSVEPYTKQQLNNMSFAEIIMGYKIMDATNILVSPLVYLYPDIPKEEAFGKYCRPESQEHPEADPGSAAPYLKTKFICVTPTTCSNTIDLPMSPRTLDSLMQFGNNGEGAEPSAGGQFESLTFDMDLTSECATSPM

MCF-7 cells [6] = test: CyQuant cell viability assay, MCF-7; assay type: cell-based, human
Method in brief: as §1

[7] = cited from earlier work

Structure (SMILES): COC(=O)c1ccc(N(Cc2ccc(C3CCCCC3)nc2)C(=O)[C@H]2CCN2S(=O)(=O)c2c(F)c(F)c(F)c(F)c2F)cc1O [Compound 7c]
EC50 (MCF-10A cells): 3.6 µM

Structure (SMILES): COC(=O)c1ccc(N(Cc2cnc(C3CCCCC3)cn2)C(=O)[C@H]2CCN2S(=O)(=O)c2c(F)c(F)c(F)c(F)c2F)c(F)c1 [Compound 7e]
viability, anchorage-dependent and independent growth, and colony formation [1]: strongly inhibited
inhibition of colony formation (MDA-MB-231 cells [2]; 0.5 μM): minimal to moderate inhibition of colony formation
inhibition of colony formation (MDA-MB-231 cells [2]; 1 μM): near-complete inhibition

Structure (SMILES): COC(=O)c1ccc(N(Cc2cnc(C3CCCCC3)cn2)C(=O)[C@H]2CCN2S(=O)(=O)c2c(F)c(F)c(F)c(F)c2F)cc1O [Compound 7f]
viability, anchorage-dependent and independent growth, and colony formation [1]: strongly inhibited
inhibition of colony formation (MDA-MB-231 cells [2]; 0.5 μM): minimal to moderate inhibition of colony formation
inhibition of colony formation (MDA-MB-231 cells [2]; 1 μM): significant inhibition

effect on DNA-binding activity of STAT1:STAT1 homodimers (STAT1:STAT1 homodimers): minimal effect
effect on DNA-binding activity of STAT5:STAT5 homodimers (STAT5:STAT5 homodimers): minimal effect
Structure (SMILES): O=C(NO)c1ccc(N(Cc2ccc(C3CCCCC3)cc2)C(=O)[C@H]2CCN2S(=O)(=O)c2c(F)c(F)c(F)c(F)c2F)cc1O [Compound 8d]

effect on DNA-binding activity of STAT1:STAT1 homodimers (STAT1:STAT1 homodimers): minimal effect
effect on DNA-binding activity of STAT5:STAT5 homodimers (STAT5:STAT5 homodimers): minimal effect
Structure (SMILES): O=C(NO)c1ccc(N(Cc2ccc(C3CCCCC3)cc2)C(=O)[C@H]2CCN2S(=O)(=O)c2c(F)c(F)c(F)c(F)c2F)c(F)c1 [Compound 8f]

Structure (SMILES): O=C(NO)c1ccc(N(Cc2ccc(C3CCCCC3)cn2)C(=O)[C@H]2CCN2S(=O)(=O)c2c(F)c(F)c(F)c(F)c2F)c(F)c1 [Compound 8l]
activity against breast cancer cells ([1]; up to 10 μM): weakly active

effect on DNA-binding activity of STAT5:STAT5 homodimers (STAT5:STAT5 homodimers): minimal effect
Structure (SMILES): CNC(=O)c1ccc(N(Cc2ccc(C3CCCCC3)cn2)C(=O)[C@H]2CCN2S(=O)(=O)c2c(F)c(F)c(F)c(F)c2F)cc1O [Compound 8q]
cell growth MDA-MB-231, trypan blue exclusion (MDA-MB-231 cells [3]): good activity
earliest time of inhibition of STAT3 DNA-binding activity in cells [4]: 6 h
constitutive STAT3 DNA-binding activity in cells [4]: inhibited to variable degrees
inhibition of colony formation (MDA-MB-231 cells [2]; 1 μM): does not show any inhibitory effect
pY705STAT3 in breast cancer cells (pY705STAT3): inhibited pY705STAT3 in dose- and time-dependent manner
cell growth MCF-7, trypan blue exclusion (MCF-7 cells [5]): no effect

effect on DNA-binding activity of STAT5:STAT5 homodimers (STAT5:STAT5 homodimers): minimal effect
Structure (SMILES): O=C1NC(=O)c2cc(N(Cc3ccc(C4CCCCC4)cn3)C(=O)[C@H]3CCN3S(=O)(=O)c3c(F)c(F)c(F)c(F)c3F)ccc21 [Compound 9k]
viability, anchorage-dependent and independent growth, and colony formation [1]: strongly inhibited
cell growth MDA-MB-231, trypan blue exclusion (MDA-MB-231 cells [3]): strongly inhibited cell growth
earliest time of inhibition of STAT3 DNA-binding activity in cells [4]: 0.083 h
constitutive STAT3 DNA-binding activity in cells [4]: inhibited to variable degrees
inhibition of colony formation (MDA-MB-231 cells [2]; 0.5 μM): minimal to moderate inhibition of colony formation
inhibition of colony formation (MDA-MB-231 cells [2]; 1 μM): significant inhibition
pY705STAT3 in breast cancer cells (pY705STAT3): inhibited pY705STAT3 in dose- and time-dependent manner; also recorded: bounced back by 24 h
cell growth MCF-7, trypan blue exclusion (MCF-7 cells [5]): no effect

direct effect on STAT3 activity in the DNA-binding assay/EMSA (STAT3): minimal direct effect
Structure (SMILES): COc1ccc(S(=O)(=O)Nc2cc(-c3c(O)ccc4ccccc34)c(O)c3ccccc23)cc1 [Compound C188-9]
stronger activity against MCF-7 than MDA-MB-231 (MCF-7 cells [6]): 2 fold

Structure (SMILES): CN(CC(=O)N(Cc1ccc(C2CCCCC2)cc1)c1ccc(C(=O)O)cc1)S(=O)(=O)c1c(F)c(F)c(F)c(F)c1F [SH4-54]
cellular activities of parent lead compounds [7]: 4.5 µM

Structure (SMILES): CN(CC(=O)N(Cc1ccc(C2CCCCC2)cc1)c1ccc(C(=O)NO)cc1)S(=O)(=O)c1c(F)c(F)c(F)c(F)c1F [SH5-07]
cellular activities of parent lead compounds [7]: 3.8 µM

direct effect on STAT3 activity in the DNA-binding assay/EMSA (STAT3): minimal direct effect
Structure (SMILES): CC(=O)c1cc2c(o1)C(=O)c1ccccc1C2=O [napabucasin, reference compound]
constitutive STAT3 DNA-binding activity in cells [4]: weak to moderate effects
pY705STAT3 in breast cancer cells (pY705STAT3): weak to moderate effects

Reference: paper PMC7816766 (Journal of Medicinal Chemistry, 2020)
